Laboratory results as given in the array DNA melting data of Ke et al. (doi:10.1101/2024.01.08.574731).

Tests used:
[1] = folding enthalpy; higher = less favourable; fluorescence melt of hairpins on a sequencing array, two-state fit; conditions: sodium 0.088 M
Summary of the method: (§1)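 In 50 mM Na-HEPES pH 8.0 containing 25 mM NaCl, hairpins from the library on a sequenced MiSeq flow cell were imaged for Cy3 fluorescence at 2.5 °C steps up to 60 °C, with Cy3 and quencher oligos annealed. After normalisation to pre-quench Cy3 and to control constructs, two-state fits with bootstrapping gave melting temperature and folding enthalpy. Four replicates were combined by inverse-variance weighting, and fitted temperatures were shifted up by 9.35 °C to match UV melts.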

[2] = melting temperature; fluorescence melt of hairpins on a sequencing array, two-state fit, raised by 9.35 °C to match UV melts; conditions: sodium 0.088 M
Summary of the method: as §1

Sequence | folding enthalpy [1] | Tm [2]
GGCGTTGCGAAAGCAGCC (((..(((....)))))) | -32.3 kcal/mol | 63.1 °C
GGCTAACGAAAGTTGCC (((.(((....)))))) | -30 kcal/mol | 54 °C
GGCTAAGGAAACCTAGCC (((((.(....).))))) | -31.5 kcal/mol | 46.6 °C
GGCTAAGGAAACTTAGCC (((((((....))))))) | -37.7 kcal/mol | 60.8 °C
GGCTACACGAAAGTGGCC (((..(((....)))))) | -24.3 kcal/mol | 51.6 °C
GGCTACGAAAGTAAGGCC ((((((....)))..))) | -23.3 kcal/mol | 48.2 °C
GGCTACGAAAGTACGCC ((((((....))).))) | -33.4 kcal/mol | 53.5 °C
GGCTACGAAAGTAGAGCC ((((((....)))..))) | -20 kcal/mol | 49.5 °C
GGCTACGAAAGTATCGCC ((((((....)))..))) | -22.5 kcal/mol | 40.6 °C
GGCTACGGAAACGTGGCC (((.(((....))).))) | -47.4 kcal/mol | 60.1 °C
GGCTAGACGAAAGTCGCC (((..(((....)))))) | -25.2 kcal/mol | 53.4 °C
GGCTATGAAAATAGCC ((((((....)))))) | -45.7 kcal/mol | 59.1 °C
GGCTATGGAAACATAGCC (((((((....))))))) | -37.6 kcal/mol | 66.1 °C
GGCTATGGAAACATGGTC (.(.(((....))).).) | -23.9 kcal/mol | 35.7 °C
GGCTATGGAAACGTAGCC (((((.(....).))))) | -46 kcal/mol | 52.6 °C
GGCTATGGAAACGTAGTC (.(((.(....).))).) | -18.6 kcal/mol | 32.3 °C
GGCTATTCGAAAGAAGCC (((..(((....)))))) | -25.2 kcal/mol | 37.7 °C
GGCTCACGAAAGTGTGCC (((.(((....))).))) | -30.8 kcal/mol | 64.3 °C
GGCTCAGGAAACTAAGCC ((((.((....)).)))) | -29.1 kcal/mol | 39 °C
GGCTCAGGAAACTGGGCC (((.(((....))).))) | -43.7 kcal/mol | 58.3 °C
GGCTCCCGAAAGGGGCC (((.(((....)))))) | -30.1 kcal/mol | 68 °C
GGCTCCGAAAGGACCGCC ((((((....)))..))) | -19.8 kcal/mol | 53.3 °C
GGCTCCGAAAGGAGAGCC ((((((....)))..))) | -20.7 kcal/mol | 55.6 °C

Sequence | folding enthalpy [1] | Tm [2]
GGCTCCGAAAGGATTGCC ((((((....)))..))) | -19.6 kcal/mol | 48.7 °C
GGCTCGGGAAACCGAGTC (.(((((....))))).) | -29.9 kcal/mol | 61.5 °C
GGCTCGGGAAACTGAGCC (((((.(....).))))) | -61.1 kcal/mol | 61.4 °C
GGCTCTCGAAAGAGGCC (((.(((....)))))) | -43 kcal/mol | 56.9 °C
GGCTCTGGAAACAGGGTC (.(.(((....))).).) | -29.6 kcal/mol | 37.5 °C
GGCTCTGGAAACGGAGTC (.(((.(....).))).) | -30.2 kcal/mol | 40 °C
GGCTGACGAAAGTCCGCC (((.(((....))).))) | -36.6 kcal/mol | 58.6 °C
GGCTGAGCGAAAGCTGCC (((..(((....)))))) | -20 kcal/mol | 51.6 °C
GGCTGCCCGAAAGGGGCC (((..(((....)))))) | -13.7 kcal/mol | 47.6 °C
GGCTGCGAAAGCAAAGCC ((((((....)))..))) | -24.7 kcal/mol | 61.3 °C
GGCTGCGAAAGCAACGCC ((((((....)))..))) | -22.1 kcal/mol | 56.6 °C
GGCTGCGAAAGCAGAGCC ((((((....)))..))) | -16.3 kcal/mol | 60.1 °C
GGCTGCGAAAGCAGTGCC ((((((....)))..))) | -12.1 kcal/mol | 51.7 °C
GGCTGCGGAAACGCAGTC (.(((((....))))).) | -22.4 kcal/mol | 66.1 °C
GGCTGGCCGAAAGGCGCC (((..(((....)))))) | -16.4 kcal/mol | 61 °C
GGCTGTCGAAAGACGCC (((.(((....)))))) | -31.2 kcal/mol | 61.1 °C
GGCTGTGGAAACACAACC ((.((((....)))).)) | -31.5 kcal/mol | 44.4 °C
GGCTGTGGAAACGCAGCC (((((.(....).))))) | -48.6 kcal/mol | 63.4 °C
GGCTGTGGAAACGCAGTC (.(((.(....).))).) | -23.4 kcal/mol | 42.4 °C
GGCTGTTCGAAAGAAGCC (((..(((....)))))) | -20.9 kcal/mol | 38.2 °C
GGCTTACGAAAGTACGCC (((.(((....))).))) | -48 kcal/mol | 52.9 °C
GGCTTAGCGAAAGCTGCC (((..(((....)))))) | -23 kcal/mol | 52.5 °C
GGCTTAGGAAACCAAGCC (((((.(....).))))) | -31.4 kcal/mol | 47.4 °C

Sequence | folding enthalpy [1] | Tm [2]
GGCTTATCGAAAGATGCC (((..(((....)))))) | -24.1 kcal/mol | 39.8 °C
GGCTTCACGAAAGTGGCC (((..(((....)))))) | -19.6 kcal/mol | 45.2 °C
GGCTTCGAAAGAAAGCC ((((((....))).))) | -38.1 kcal/mol | 55 °C
GGCTTCGAAAGAAAGGCC ((((((....)))..))) | -26 kcal/mol | 43.4 °C
GGCTTCGAAAGAACTGCC ((((((....)))..))) | -21.5 kcal/mol | 36.7 °C
GGCTTCGAAAGAATGCC ((((((....))).))) | -27.9 kcal/mol | 50.7 °C
GGCTTCGAAAGAATTGCC ((((((....)))..))) | -23.3 kcal/mol | 35.4 °C
GGCTTGGGAAACCGAGCC ((((.((....)).)))) | -54.1 kcal/mol | 58.5 °C
GGCTTGGGAAACTAAGCC (((((.(....).))))) | -45.5 kcal/mol | 52.2 °C
GGCTTGGGAAACTGAGCC ((((..(....)..)))) | -32.9 kcal/mol | 45.7 °C
GGCTTTCCGAAAGGAGCC (((..(((....)))))) | -24.5 kcal/mol | 45.2 °C
GGCTTTCGAAAGAAGCC (((.(((....)))))) | -41.6 kcal/mol | 52.8 °C
GGCTTTGAAAAAAGCC ((((((....)))))) | -38.5 kcal/mol | 57.6 °C
GGGAAACCGAAAGGTCCC (((..(((....)))))) | -19.7 kcal/mol | 46.6 °C
GGGAAACGAAAGTTACCC (((.(((....))).))) | -29.5 kcal/mol | 50.7 °C
GGGAAACGAAAGTTGCCC (((.(((....))).))) | -43.9 kcal/mol | 56.6 °C
GGGAAAGAAATTTCCC ((((((....)))))) | -27.4 kcal/mol | 48.7 °C
GGGAAAGGAAACCTTCCC (((((.(....).))))) | -28.2 kcal/mol | 39.2 °C
GGGAAATCGAAAGATCCC (((..(((....)))))) | -21.6 kcal/mol | 36 °C
GGGAACCGAAAGGTCCC (((.(((....)))))) | -20.9 kcal/mol | 57.3 °C
GGGAACGAAAGTTTCCC ((((((....))).))) | -31.5 kcal/mol | 52.9 °C
GGGAACGAAAGTTTCCCC ((((((....)))..))) | -19.9 kcal/mol | 53.5 °C
GGGAACGGAAACATTCCC (((((.(....).))))) | -32.6 kcal/mol | 39.4 °C

Sequence | folding enthalpy [1] | Tm [2]
GGGAACTCGAAAGAGCCC (((..(((....)))))) | -20.3 kcal/mol | 37.8 °C
GGGAAGCGAAAGCTGCCC (((.(((....))).))) | -23.2 kcal/mol | 65.2 °C
GGGAAGGGAAACCTTCCC (((((((....))))))) | -35.5 kcal/mol | 65.4 °C
GGGAATCGAAAGATCCCC (((.(((....))).))) | -24.9 kcal/mol | 51.5 °C
GGGAATGCGAAAGCACCC (((..(((....)))))) | -19.4 kcal/mol | 42.3 °C
GGGAATGGAAACACTCCC ((((.((....)).)))) | -29.3 kcal/mol | 36.9 °C
GGGAATGGAAACATCCCC (((.(((....))).))) | -24.7 kcal/mol | 42.2 °C
GGGACACGAAAGTGACCC (((.(((....))).))) | -37.1 kcal/mol | 62.9 °C
GGGACACGAAAGTGCCCC (((.(((....))).))) | -37.8 kcal/mol | 63.1 °C
GGGACAGGAAACCGTCCC (((((.(....).))))) | -36.2 kcal/mol | 52.8 °C
GGGACAGGAAACTATCCC ((((.((....)).)))) | -29.4 kcal/mol | 35.4 °C
GGGACCGAAAGGTCACCC ((((((....)))..))) | -12.2 kcal/mol | 56.9 °C
GGGACCGAAAGGTCTCCC ((((((....)))..))) | -11.7 kcal/mol | 51.9 °C
GGGACCGAAAGGTTCCCC ((((((....)))..))) | -15.4 kcal/mol | 59.7 °C
GGGACCGGAAACGGCCCC (((.(((....))).))) | -37 kcal/mol | 62.5 °C
GGGACCGGAAACGGTCTC (.(((((....))))).) | -13.2 kcal/mol | 59.2 °C
GGGACCGGAAACGGTTCC ((.((((....)))).)) | -42.5 kcal/mol | 62.6 °C
GGGACCTCGAAAGAGCCC (((..(((....)))))) | -19.4 kcal/mol | 35.3 °C
GGGACGGGAAACCATCCC ((((.((....)).)))) | -31.6 kcal/mol | 44.7 °C
GGGACGGGAAACCGCCCC (((.(((....))).))) | -44.1 kcal/mol | 57.3 °C
GGGACGGGAAACTGTCCC (((((.(....).))))) | -39.8 kcal/mol | 57.8 °C
GGGACTACGAAAGTACCC (((..(((....)))))) | -19.5 kcal/mol | 36.1 °C
